# CFTR F508del cor: correctors of CFTR F508del function in bronchial epithelial cells. actives 0.36% (n = 350,000). activity (quench increase), % at 7.58 µM. CFBE cells, YFP halide quenching; stimulated with forskolin plus potentiator P3; % fluorescence drop versus neutral controls;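 active = mean added fluorescence quench of at least 8% versus neutral control, with both replicates also reaching 8%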;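 note: cells transiently co-express mutant CFTR-F508del with the halide-sensitive YFP; corrector assay measuring rescue of mutant channel to the surface after 24 h compound exposure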
# EWS-Fli block: inhibitors of EWS/Fli oncoprotein transcriptional activity; A673 NR0B1-luciferase reporter, viability-normalised; inhibition, % at 12.6 µM; actives 0.67% (n = 350,000);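 active = mean inhibition of at least 50% after viability correction, with every replicate also passing that limit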;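 note: firefly luciferase signal divided by Alamar Blue viability fluorescence both relative to DMSO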
# FN deposit inh: fibronectin deposition inhibition | AH1F fibroblasts, Alexa488-fibronectin deposition fluorescence, overnight | inhibition, % at 12.6 µM | actives 0.086% (n = 350,000) | AID 743247;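 active = mean inhibition across replicates of 30% or more, regardless of how many single replicates reach that level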;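 note: positive control wells lacked labelled fibronectin entirely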
#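 Test system: AH1F fibroblast monolayer depositing Alexa488-labelled fibronectin into matrix. Input: 10000 cells per well. Technique: fluorescence, ex 485 nm, em 525 nm. Buffer or medium: DMEM plus 2% serum, read in PBS. Timing: 1 h cell adhesion before compound, then overnight fibronectin incubation. Compound: single dose, pinned. Read-out basis: inhibition from reduced deposited-fibronectin fluorescence.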
# PGC1a acetyl inh: PGC1a acetylation modulation, inhibitor mode | inhibition, % at 15.6 µM | U2OS PGC1a acetylation, AlphaScreen anti-acetyl-lysine; with virally co-expressed GCN5 acetyltransferase | actives 0.17% (n = 350,000);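 active = every replicate shows inhibition of at least 40%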;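 note: 0% = neutral control wells and 100% = positive control wells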
# Env fusion inh: HIV envelope-mediated fusion inhibition | HeLa-JRFL Env/CEM21 cell fusion, luciferase | inhibition, % at 12.3 µM | actives 1.1% (n = 360,000) | AID 651610;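 active = mean replicate inhibition score of at least 50 and every replicate individually at or above 50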;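 note: 0% = plate neutral controls and 100% = maraviroc near 300 nM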
# PAX8 reporter: inhibitors of PAX8 transcriptional activity in RMG-I cells; RMG-I TPO-luciferase reporter, SteadyGlo, 24 h; inhibition, % at 12.6 µM; actives 1.2% (n = 360,000);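 active = mean replicate inhibition at least 60% with every replicate also reaching 60%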;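 note: luciferase light reporting Pax8 driven TPO promoter activity; plate controls were median of neutral control wells for no effect and mitoxantrone controls for full effect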
# * = called active by the depositor; · = not tested or not shown; [ ] = dose if it differs, or a comment. Hits are enriched below; roughly 2.3% of the tested compounds scored in any of these assays.
SMILES,CFTR F508del cor,EWS-Fli block,FN deposit inh,PGC1a acetyl inh,Env fusion inh,PAX8 reporter
CCOP(=O)(OCC)OCC,3,-3,·,0,·,·
O=C(NN=Cc1ccc(N(CCCl)CCCl)cc1Cl)c1cccnc1,0,24,2,·,56*,-19
CCCN1[C@@H]2c3ccc(-c4cccc(OC)c4)c(=O)n3C[C@H]1[C@H](CO)[C@H]2C(=O)OC,-3,-2,·,2,·,·
N#C/C(=C\c1ccc(O)cc1)C(=O)O (tested in a mixture with another compound),11*,2,·,-25,-3,0
O=c1[nH]c2ccccc2n1C1CCN(C(CCc2ccccc2)c2nnnn2-c2ccc3c(c2)OCCO3)CC1 (stereo unspecified),-1,41,6,33,38,106*
FC(F)(F)CN1C[C@@H]2C(c3ccccc3)[C@H](C1)N2CC1CC1 (stereo partly specified),·,·,-16,·,·,·
COc1ccc(-n2c(O)c(C(C)=NCCCn3ccnc3)c(=O)[nH]c2=O)cc1,·,·,-1,14,69*,·
COc1ccc(CC2NCC(O)C2OC(C)=O)cc1 (stereo unspecified),0,59*,·,92*,·,·
CCN1[C@@H]2Cn3c(ccc(-c4ccc(OC)cc4)c3=O)[C@H]1[C@@H](C(=O)OC)[C@@H]2CO,·,3,·,·,·,·
c1ccc2c(c1)[IH]c1ccccc1-2,-16,31,13,31,-10,64*
CN1C(=O)NC(=O)[C@]2(Cc3ccccc3N3CCN(c4ccccc4)CC32)C1=O (stereo partly specified),·,·,7,-5,-9,·
O=C(Cc1ccccc1)N1CCCCN2[C@H](C1)[C@H](c1ccc(C#Cc3ccccc3)cc1)[C@@H]2CO,-1,·,·,6,·,26
CC(=O)OC1C(O)C(C)OC(OC2C(OC(=O)C3CCC4C(C3)OC3(CC(OC(=O)/C=C/c5ccccc5)C(C)CO3)C43CO3)OC(C)C(O)C2OC(C)=O)C1O (stereo unspecified),-7,36,-1,78*,72*,104*
COC(=O)[C@H]1[C@H](CO)[C@H]2Cn3c(ccc(-c4ccc(F)cc4)c3=O)[C@@H]1N2Cc1cccnc1,·,-13,·,·,4[16.7 µM],·
S=C(NCCc1ccccc1)N1Cc2cc(Br)ccc2-n2nncc2C1,0,5,·,-8,57*,0
CCC(=O)N1[C@@H]2Cn3c(ccc(-c4cccc(F)c4)c3=O)[C@H]1[C@@H](C(=O)OC)[C@@H]2CO,-3,0,·,·,·,-3
CC=Cc1ccc2n(c1=O)C[C@H]1[C@H](CO)[C@@H](C(=O)OC)[C@@H]2N1CC1CC1 (mixture of isomers),1,1,·,·,·,·
O=C(Cc1cccnc1)N1CCCCN2[C@@H](CO)[C@@H](c3ccc(C#CC4CCCC4)cc3)[C@@H]2C1,-1,10,·,12,·,-10
COc1ccc(C(c2nnnn2-c2ccc3c(c2)OCCO3)N2CCC(n3c(=O)[nH]c4ccccc43)CC2)cc1 (stereo unspecified),-1,0,0,-21,12,10
CCOP(=O)(CCP(=O)(OCC)OCC)OCC.C[CH2][Sn]([Cl])([Cl])[CH2]C,7,45,1,-5,-9,93*
Cc1ccc(N)cc1Cl,5,1,-6,2,-4,-6
COC(=O)[C@@H]1[C@@H](CO)[C@@H]2Cn3c(ccc(C4=CCCC4)c3=O)[C@H]1N2Cc1ccccn1,·,-8,·,·,·,·
Nc1ccc(Cl)c(Cl)c1,12*,6,-6,1,·,-2
COC(=O)C(O)(c1ccc(NC(=S)NC(=O)c2ccc(Cl)cc2Cl)cc1)C(F)(F)F (stereo unspecified),0,-5,-1,·,·,84*
C1=C(c2c[nH]c3ccccc23)CCN(Cc2ccccc2)C1,7,26,14,·,7,64*
O=C(O)[C@H]1[C@H](CO)[C@H]2Cn3c(ccc(-c4cccc(F)c4)c3=O)[C@@H]1N2CCc1ccccc1,-3,-2,·,4,·,-3

# Screening data: PubChem, Broad Institute
